Results on five molecules are retold here after PMC5817033 (Nuclear medicine and biology, 2017).

“And” between values parts separate entries of the source, which are not always exact repeats. Identical values can stand only once. Like-named read-outs stand apart in the source and are kept apart here.

A short description of series [1]: Ex-vivo biodistribution of ^18F-1 co-injected with ^131I-OIH in normal rats. Set-up: species or system Sprague-Dawley rats. To be noted: mean ± SD.
The conditions of series [2]: cited from earlier work.
The conditions of series [3]: normal rats, mean ± SD, cited from earlier work.
For series [4] the following is noted: cited from earlier work. This is another data set of the same source.
The conditions of series [5]: rat blood, mean of duplicate.
The conditions of series [6]: pH 7, room temperature, over 23 hours after labeling.
For series [7] the following is noted: rat urine collected for 10 min after i.v. injection.
For series [8] the following is noted: rat plasma, ultrafiltration, mean of duplicate.
The conditions of series [9]: rats, 1 h post injection; cited from earlier work.
Series [10] is described as follows: Thermal stability of labeling precursor by HPLC. The class given is physicochemical. To be noted: 110 °C for 1 hour. In a few lines:
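Tosylate labeling precursor heated at 110 °C for 1 hour. Stability is judged by comparing its HPLC chromatograms before and after heating.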

In the case of `O=C(O)CNC(=O)c1ccccc1[131I]` [OIH, ^131I-orthoidodohippurate], in series [1] (10 min after i.v. injection), the Blood activity came out at 4.5 ± 0.4 %ID; the “Bowel activity (intestines and stomach)” value was determined as 1.3 ± 0.6 %ID; the Heart activity stood at 0.1 ± 0.0 %ID; the Kidney activity is listed as 5.2 ± 1.6 %ID. In series [1] (10 min after i.v. injection), the Liver activity is recorded as 2.8 ± 0.6 %ID, the Lung activity is 0.3 ± 0.1 %ID, the Spleen activity is on record as 0.1 ± 0.0 %ID and the Urine activity was determined as 54.4 ± 6.9 %ID. Besides, in series [1] (60 min after i.v. injection), the Blood activity turned out to be 0.8 ± 0.1 %ID; the “Bowel activity (intestines and stomach)” value came out at 1.1 ± 0.2 %ID; the Heart activity is reported as 0.0 ± 0.0 %ID; the Kidney activity is 1.0 ± 0.8 %ID. Besides, in series [1] (60 min after i.v. injection), the Liver activity turned out to be 0.6 ± 0.1 %ID, the Lung activity was 0.1 ± 0.1 %ID, the Spleen activity worked out at 0.0 ± 0.0 %ID and the Urine activity is on record as 84.8 ± 3.8 %ID. Moreover, in [2], the Plasma protein binding was 44%. In [3] (10 min after injection), the Blood activity is 5.8 ± 1.0 %ID; the “Bowel activity (intestines and stomach)” value is reported as 1.8 ± 0.2 %ID; the Heart activity is reported as 0.2 ± 0.0 %ID; the Kidney activity is 4.8 ± 0.8 %ID. For the same molecule, in series [3] (10 min after injection), the Liver activity is 3.0 ± 0.9 %ID, the Lung activity is listed as 0.4 ± 0.1 %ID, the Spleen activity is on record as 0.1± 0.0 %ID and the Urine activity is given as 54.2 ± 9.2 %ID. In series [3] (60 min after injection), the Blood activity was 0.5 ± 0.4 %ID; the “Bowel activity (intestines and stomach)” value was 1.2 ± 0.5 %ID; the Heart activity is given as 0.1 ± 0.0 %ID; the Kidney activity is reported as 0.5 ± 0.2 %ID. Further, in [3] (60 min after injection), the Liver activity is 0.5 ± 0.1 %ID, the Lung activity is reported as 0.1 ± 0.1 %ID, the Spleen activity was 0.1 ± 0.1 %ID and the Urine activity is reported as 80.2 ± 5.3 %ID. In addition, the Red cell uptake in [4] is reported as 35%.

For `O=C([O-])CN(CC[18F])CC(=O)[O-].[C-]#[O+].[C-]#[O+].[C-]#[O+].[Re+]` [^18F-1, rhenium-tricarbonyl-N-(2-[^18F]fluoroethyl)iminodiacetic acid], the “%Urine: urine activity as a percentage of ^131I-OIH (^18F/^131I-OIH ratio)” value in series [1] (10 min) is 92% and 92 ± 14%. For the same molecule, in [1] (10 min after i.v. injection), the Blood activity is 5.2 ± 0.7 %ID; the Bone uptake is reported as 0.08 ± 0.01 %ID/g; the “Bowel activity (intestines and stomach)” value came to 2.1 ± 1.7 %ID; the Heart activity is reported as 0.1 ± 0.0 %ID. In series [1] (10 min after i.v. injection), this molecule had a Kidney activity of 9.4 ± 2.0 %ID, a Liver activity of 5.6 ± 0.3 %ID, a Lung activity of 0.4 ± 0.1 %ID and a Spleen activity of 0.1 ± 0.0 %ID. The same molecule came in with a Urine activity in [1] (10 min after i.v. injection) of 49.3 ± 3.7 %ID. Moreover, in series [1] (60 min), the “%Urine: urine activity as a percentage of ^131I-OIH (^18F/^131I-OIH ratio)” value was 95% and 95 ± 5%. In [1] (60 min after i.v. injection), the Blood activity was determined as 0.3 ± 0.1 %ID; the “Bowel activity (intestines and stomach)” value was 3.9 ± 2.0 %ID; the Heart activity is on record as 0.0 ± 0.0 %ID; the Kidney activity came to 1.0 ± 0.7 %ID. In [1] (60 min after i.v. injection), this molecule came in with a Liver activity of 0.4 ± 0.1 %ID, a Lung activity of 0.1 ± 0.1 %ID, a Spleen activity of 0.0 ± 0.0 %ID and a Urine activity of 80.5 ± 4.4 %ID. In series [5], the “Erythrocyte uptake (RCB)” value was found to be 21%. In addition, in series [6], the “In vitro stability of formulated solution (HPLC)” value is listed as “No measurable decomposition”. Also, the “In vivo stability: HPLC analysis of urine for metabolites” value in series [7] is “only the intact parent compound”. The “Plasma protein binding (PPB)” value in series [8] was 87%.

In the case of `O=C(O)CNC(=O)c1ccc([18F])cc1` [^18F-PFH, p-^18F-fluorohippuran], in [9], the Activity in blood was ~ 0.3 %ID and the Activity in urine is on record as ~ 81 % ID.

As for “^99mTc(CO)3(2-fluoroethyl)iminodiacetic acid [^99mTc-1]”, the “%Urine: urine activity as a percentage of ^131I-OIH (^99mTc/^131I-OIH ratio)” value in series [3] (10 min) is 100 ± 4%. Further, in series [3] (10 min after injection), the Blood activity is on record as 5.1 ± 0.9 %ID; the “Bowel activity (intestines and stomach)” value was 2.9 ± 0.5 %ID; the Heart activity is 0.1 ± 0.0 %ID; the Kidney activity is 6.6 ± 2.1 %ID. Moreover, in series [3] (10 min after injection), the Liver activity is 5.9 ± 0.8 %ID, the Lung activity is 0.4 ± 0.2 %ID, the Spleen activity is 0.1 ± 0.0 %ID and the Urine activity was 54.1 ± 7.2 %ID. In [3] (60 min), the “%Urine: urine activity as a percentage of ^131I-OIH (^99mTc/^131I-OIH ratio)” value was 99 ± 2%. Besides, in series [3] (60 min after injection), the Blood activity is 0.3 %ID and 0.3 ± 0.1 %ID; the “Bowel activity (intestines and stomach)” value is 2.9 ± 1.4 %ID; the Heart activity is reported as 0.0 ± 0.0 %ID; the Kidney activity was 0.7 ± 0.2 %ID. In addition, in series [3] (60 min after injection), the Liver activity is 0.8 ± 0.1 %ID, the Lung activity was 0.1 ± 0.1 %ID, the Spleen activity is listed as 0.1 ± 0.2 %ID and the Urine activity was 79.2 ± 6.4 %ID. In series [4] (rats), the Erythrocyte uptake is 20%.

As to “rhenium-tricarbonyl-N-(2-(4-methylbenzenesulphonate)ethyl))iminodiacetic acid [Re-OTs]”, the “Stability on heating (HPLC)” value in series [10] is listed as “stable”.
